Measurements as given in article PMC8480316 (Chemical Science, 2021).
Where a SMILES comes first, the peptide text is derived from it. Bridges are numbered along the chain shown (N, C = ends). The star is where a group is joined. βGlc = OC[C@H]1O[C@@H](*)[C@H](O)[C@@H](O)[C@@H]1O

Key:
[1] = target: toll-like receptor 4 (TLR4) (Homo sapiens, UniProt O00206); assay type: binding; settings: ELISA, result in words
Procedure, shortened: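 Antagonism of LPS–TLR4 binding measured by ELISA, read as optical density at 450 nm. Each sample was run as four parallel experiments, with OD reported as mean ± standard deviation. IC50 values were derived from dose–response curves.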

thermal stability assay = assay type: physicochemical; settings: heating experiments, 95 °C for 3 h
carboxypeptidase Y = test: carboxypeptidase Y-treatment experiments; assay type: in vitro ADME; settings: 28 °C for 12 h, pH 6.0

Sequence of toll-like receptor 4 (TLR4) (O00206 24-839): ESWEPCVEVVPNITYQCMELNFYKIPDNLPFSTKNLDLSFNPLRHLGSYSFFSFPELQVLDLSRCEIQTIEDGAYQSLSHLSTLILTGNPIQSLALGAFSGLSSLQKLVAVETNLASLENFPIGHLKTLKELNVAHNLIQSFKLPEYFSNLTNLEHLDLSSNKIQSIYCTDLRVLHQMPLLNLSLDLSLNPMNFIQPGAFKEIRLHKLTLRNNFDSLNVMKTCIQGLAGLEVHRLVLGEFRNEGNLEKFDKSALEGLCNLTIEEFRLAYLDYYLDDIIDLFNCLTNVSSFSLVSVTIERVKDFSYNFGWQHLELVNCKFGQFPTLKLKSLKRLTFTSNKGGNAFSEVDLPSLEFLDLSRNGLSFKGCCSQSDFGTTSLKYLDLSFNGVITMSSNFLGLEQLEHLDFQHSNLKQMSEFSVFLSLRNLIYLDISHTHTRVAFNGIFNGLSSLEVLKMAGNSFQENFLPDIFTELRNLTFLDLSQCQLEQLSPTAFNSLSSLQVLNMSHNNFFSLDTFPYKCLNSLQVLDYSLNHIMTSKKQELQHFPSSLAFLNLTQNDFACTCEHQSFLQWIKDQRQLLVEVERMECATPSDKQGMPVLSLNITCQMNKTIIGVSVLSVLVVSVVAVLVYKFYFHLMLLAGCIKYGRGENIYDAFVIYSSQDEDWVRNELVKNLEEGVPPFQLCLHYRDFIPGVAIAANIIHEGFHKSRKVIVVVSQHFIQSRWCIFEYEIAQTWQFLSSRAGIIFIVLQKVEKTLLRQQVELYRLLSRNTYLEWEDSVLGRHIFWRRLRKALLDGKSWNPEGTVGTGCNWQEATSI
Sequence of toll-like receptor 4 (TLR4) (Q9Y6Y9 17-160 partner limits assumed): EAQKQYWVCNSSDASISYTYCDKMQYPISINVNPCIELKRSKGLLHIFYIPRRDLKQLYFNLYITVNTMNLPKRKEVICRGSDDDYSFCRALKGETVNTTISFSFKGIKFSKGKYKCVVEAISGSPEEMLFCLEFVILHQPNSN

Row | thermal stability (thermal stability assay) | proteolytic stability (carboxypeptidase Y) | Compound | antagonistic (inhibitory) activity against the binding of LPS to TLR4 [1]
1 | – | – | CC[C@H](C)[C@@H]1NC(=O)[C@H](C(C)C)NC(=O)[C@H](C(C)C)NC(=O)[C@H](CC(C)C)NC(=O)C[C@@H](C(=O)N[C@@H](Cc2c[nH]c3ccccc23)C(=O)N[C@@H](CC(N)=O)C(=O)N[C@@H](C)C(=O)N2CCC[C@H]2C(=O)NCC(=O)N[C@@H](Cc2c[nH]c3ccccc23)C(=O)N[C@@H](Cc2ccc(O[C@@H]3O[C@H](CO)[C@@H](O)[C@H](O)[C@H]3O)cc2)C(=O)O)NC(=O)[C@H](C)NC(=O)[C@H](CCC(N)=O)NC(=O)[C@H](C(C)C)NC1=O [compound 20, stlassin F15Y-I] (LVVIVQADWNAPGWY(βGlc)-OH; lactam N-8) | comparable inhibitory activities to stlassin (1)
2 | – | – | stlassin I4C [compound 21] | comparable inhibitory activities to stlassin (1)
3 | similarly high stability to that of 1 | similarly high stability to that of 1 | stlassin V2C/A11C [compound 18] | –
